Experimental data reported in ChEMBL document CHEMBL1155415, “Synthesis, characterization, and in vitro antimicrobial activities of 5-alkenyl/hydroxyalkenyl-2-phenylamine-1,3,4-oxadiazoles and thiadiazoles” (2010).
Converted amounts (≈) assume the structure as drawn.

Assays:
Assay type in all cases: functional
Klebsiella pneumoniae [1] = assay: Antibacterial activity against Klebsiella pneumoniae after 24 hrs by two fold dilution technique
Method in brief: (§1)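 Broth dilution MIC. Nutrient broth held log two-fold serial dilutions of compound and was inoculated with about 5 × 10⁵ c.f.u./ml of actively dividing bacteria. Incubation was 24 h at 37 °C, with growth checked visually and spectrophotometrically. MIC is the lowest concentration arresting growth.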

Pseudomonas aeruginosa [2] = assay: Antibacterial activity against Pseudomonas aeruginosa ATCC 27853 at 30 ug after 24 hrs by disc diffusion method; conditions: ATCC 27853, 24 h, read-out: DIZ
Method in brief: (§2)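 Agar disc diffusion. A standard inoculum of […] c.f.u./ml (0.5 McFarland) was spread evenly on agar. 6 mm Whatman no. 1 paper discs, dry-heat sterilized (140 °C, 1 h), were soaked in test compound and placed on nutrient agar. Plates were inverted and incubated 24 h at 37 °C. Read-out: diameter of the inhibition zone.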

Escherichia coli [3] = assay: Antibacterial activity against Escherichia coli ATCC 25922 after 24 hrs by two fold dilution technique; conditions: ATCC 25922, 24 h; method in brief: as §1
Staphylococcus aureus [4] = assay: Antibacterial activity against Staphylococcus aureus ATCC 25923 after 18 to 24 hrs
Staphylococcus aureus [5] = assay: Antibacterial activity against Staphylococcus aureus ATCC 25923 after 24 hrs by two fold dilution technique; conditions: ATCC 25923, 24 h; method in brief: as §1
Escherichia coli [6] = assay: Antibacterial activity against Escherichia coli ATCC 25922 after 18 to 24 hrs
Staphylococcus aureus [7] = assay: Antibacterial activity against Staphylococcus aureus ATCC 25923 at 30 ug after 24 hrs by disc diffusion method; conditions: ATCC 25923, 24 h, read-out: DIZ
Method in brief: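 Disc diffusion. Inoculum of […] c.f.u./ml (0.5 McFarland) spread on sterile nutrient agar plates. 6 mm Whatman no. 1 paper discs, dry-heat sterilised at 140 °C for 1 h, soaked in a known concentration of compound, then placed on the agar. DMSO disc as negative control. Plates inverted, incubated 24 h at 37 °C. Zone of inhibition diameter measured in mm.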

Streptococcus pyogenes [8] = assay: Antibacterial activity against Streptococcus pyogenes at 30 ug after 24 hrs by disc diffusion method; conditions: read-out: DIZ; method in brief: as §2
Streptococcus pyogenes [9] = assay: Antibacterial activity against Streptococcus pyogenes after 18 to 24 hrs
Streptococcus pyogenes [10] = assay: Antibacterial activity against Streptococcus pyogenes after 24 hrs by two fold dilution technique; method in brief: as §1
Klebsiella pneumoniae [11] = assay: Antibacterial activity against Klebsiella pneumoniae at 30 ug after 24 hrs by disc diffusion method; conditions: read-out: DIZ; method in brief: as §2
Escherichia coli [12] = assay: Antibacterial activity against Escherichia coli ATCC 25922 at 30 ug after 24 hrs by disc diffusion method; conditions: ATCC 25922, 24 h, read-out: DIZ; method in brief: as §2
Pseudomonas aeruginosa [13] = assay: Antibacterial activity against Pseudomonas aeruginosa ATCC 27853 after 18 to 24 hrs
Klebsiella pneumoniae [14] = assay: Antibacterial activity against Klebsiella pneumoniae after 18 to 24 hrs
Pseudomonas aeruginosa [15] = assay: Antibacterial activity against Pseudomonas aeruginosa ATCC 27853 after 24 hrs by two fold dilution technique; conditions: ATCC 27853, 24 h; method in brief: as §1
Aspergillus fumigatus [16] = assay: Antifungal activity against Aspergillus fumigatus after 48 hrs by two fold dilution technique
Method in brief: (§3)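 Broth MIC. Broth with log two-fold serial dilutions of compound was inoculated with about 1.6 × 10⁴–6 × 10⁴ c.f.u./ml of fungus and incubated 48 h at 35 °C. MIC is the lowest concentration arresting fungal growth.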

Candida albicans [17] = assay: Antifungal activity against Candida albicans after 48 hrs by two fold dilution technique; method in brief: as §3
[18] = test system: Trichophyton mentagrophytes; assay: Antifungal activity against Trichophyton mentagrophytes after 48 hrs by two fold dilution technique; method in brief: as §3
[19] = test system: Trichophyton mentagrophytes; assay: Ratio of MFC to MIC for Trichophyton mentagrophytes
Method in brief: (§4)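 MFC: 0.1 ml from each MIC tube was spread on agar and colonies were counted after 48 h at 35 °C. MFC is the lowest concentration killing 99.9% of the inoculum. The MFC/MIC ratio was then calculated to classify activity as fungistatic or fungicidal.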

Klebsiella pneumoniae [20] = assay: Antibacterial activity against Klebsiella pneumoniae after 24 hrs by disc diffusion method; method in brief: as §2
Aspergillus fumigatus [21] = assay: Antifungal activity against Aspergillus fumigatus after 48 hrs by disk diffusion method
Method in brief: (§5)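 Agar well diffusion with compounds in DMSO. The dish was lawned with a saline spore suspension, excess decanted, and dried 1 h at 37 °C. Wells were punched. Read-out: inhibition zone in mm. Griseofulvin served as standard and DMSO as negative control.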

Candida albicans [22] = assay: Antifungal activity against Candida albicans after 48 hrs by disk diffusion method; method in brief: as §5
Aspergillus fumigatus [23] = assay: Ratio of MFC to MIC for Aspergillus fumigatus; method in brief: as §4
Candida albicans [24] = assay: Ratio of MFC to MIC for Candida albicans; method in brief: as §4
Escherichia coli [25] = assay: Antibacterial activity against Escherichia coli ATCC 25922 after 24 hrs by disc diffusion method; method in brief: as §2
Talaromyces marneffei [26] = assay: Ratio of MFC to MIC for Penicillium marneffei; method in brief: as §4
Streptococcus pyogenes [27] = assay: Antibacterial activity against Streptococcus pyogenes after 24 hrs by disc diffusion method; method in brief: as §2
[28] = test system: Trichophyton mentagrophytes; assay: Antifungal activity against Trichophyton mentagrophytes after 48 hrs by disk diffusion method; method in brief: as §5
Talaromyces marneffei [29] = assay: Antifungal activity against Penicillium marneffei after 48 hrs by disk diffusion method; method in brief: as §5
Talaromyces marneffei [30] = assay: Antifungal activity against Penicillium marneffei after 48 hrs by two fold dilution technique; method in brief: as §3
Pseudomonas aeruginosa [31] = assay: Antibacterial activity against Pseudomonas aeruginosa ATCC 27853 after 24 hrs by disc diffusion method; method in brief: as §2
Staphylococcus aureus [32] = assay: Antibacterial activity against Staphylococcus aureus ATCC 25923 after 24 hrs by disc diffusion method; method in brief: as §2

O=C(N[C@H](CO)[C@H](O)c1ccc([N+](=O)[O-])cc1)C(Cl)Cl [CHLORAMPHENICOL]
MIC (Klebsiella pneumoniae [1]): 6.25 µg/mL (≈ 19.3 µM)
zone of inhibition at 30 µg/disc (Pseudomonas aeruginosa [2]): 32 mm
MIC (Escherichia coli [3]): 6.25 µg/mL (≈ 19.3 µM)
MBC (Staphylococcus aureus [4]): 12.5 µg/mL (≈ 38.7 µM)
MIC (Staphylococcus aureus [5]): 6.25 µg/mL (≈ 19.3 µM)
MBC (Escherichia coli [6]): 12.5 µg/mL (≈ 38.7 µM)
zone of inhibition at 30 µg/disc (Staphylococcus aureus [7]): 22 mm
zone of inhibition at 30 µg/disc (Streptococcus pyogenes [8]): 23 mm
MBC (Streptococcus pyogenes [9]): 12.5 µg/mL (≈ 38.7 µM)
MIC (Streptococcus pyogenes [10]): 6.25 µg/mL (≈ 19.3 µM)
zone of inhibition at 30 µg/disc (Klebsiella pneumoniae [11]): 19 mm
zone of inhibition at 30 µg/disc (Escherichia coli [12]): 27 mm
MBC (Pseudomonas aeruginosa [13]): 12.5 µg/mL (≈ 38.7 µM)
MBC (Klebsiella pneumoniae [14]): 12.5 µg/mL (≈ 38.7 µM)
MIC (Pseudomonas aeruginosa [15]): 6.25 µg/mL (≈ 19.3 µM)

CCCCCC[C@@H](O)C/C=C\CCCCCCCc1nnc(Nc2ccccc2)o1
MFC (Aspergillus fumigatus [16]): 50 µg/mL (≈ 121 µM)
MIC (Aspergillus fumigatus [16]): 12.5 µg/mL (≈ 30.2 µM)
MFC (Candida albicans [17]): 100 µg/mL (≈ 242 µM)
MIC (Candida albicans [17]): 25 µg/mL (≈ 60.4 µM)
MFC [18]: 50 µg/mL (≈ 121 µM)
MIC [18]: 12.5 µg/mL (≈ 30.2 µM)
Ratio [19]: 4
diameter of the inhibition zone (DIZ) (Klebsiella pneumoniae [20]): 19.7 mm
diameter of the inhibition zone (DIZ) (Aspergillus fumigatus [21]): 20.7 mm
MIC (Klebsiella pneumoniae [1]): 6.25 µg/mL (≈ 15.1 µM)
diameter of the inhibition zone (DIZ) (Candida albicans [22]): 23.3 mm
MIC (Escherichia coli [3]): 6.25 µg/mL (≈ 15.1 µM)
Ratio (Aspergillus fumigatus [23]): 4
MBC (Staphylococcus aureus [4]): 12.5 µg/mL (≈ 30.2 µM)
Ratio (Candida albicans [24]): 4
diameter of the inhibition zone (DIZ) (Escherichia coli [25]): 22.8 mm
Ratio (Talaromyces marneffei [26]): 8
diameter of the inhibition zone (DIZ) (Streptococcus pyogenes [27]): 21.2 mm
MIC (Staphylococcus aureus [5]): 6.25 µg/mL (≈ 15.1 µM)
diameter of the inhibition zone (DIZ) [28]: 17.5 mm
MBC (Escherichia coli [6]): 25 µg/mL (≈ 60.4 µM)
diameter of the inhibition zone (DIZ) (Talaromyces marneffei [29]): 13.9 mm
MFC (Talaromyces marneffei [30]): 100 µg/mL (≈ 242 µM)
MIC (Talaromyces marneffei [30]): 12.5 µg/mL (≈ 30.2 µM)
diameter of the inhibition zone (DIZ) (Pseudomonas aeruginosa [31]): 25.6 mm
diameter of the inhibition zone (DIZ) (Staphylococcus aureus [32]): 20.2 mm
MBC (Streptococcus pyogenes [9]): 12.5 µg/mL (≈ 30.2 µM)
MIC (Streptococcus pyogenes [10]): 6.25 µg/mL (≈ 15.1 µM)
MBC (Pseudomonas aeruginosa [13]): 50 µg/mL (≈ 121 µM)
MBC (Klebsiella pneumoniae [14]): 6.25 µg/mL (≈ 15.1 µM)
MIC (Pseudomonas aeruginosa [15]): 6.25 µg/mL (≈ 15.1 µM)
